Screening data as filed in PubChem BioAssay.
Dynein cargo inh: blocks dynein driven cargo transport along microtubules | actives 0.47% (n = 220,000) | 3617.4 mouse cells, GR-EGFP nuclear translocation imaging; test concentration mostly 20 µM; stimulated with dexamethasone, 1 µM; stronger effect = lower value | z-score, hits read low;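 active = plate z-score of nuclear minus cytoplasmic receptor signal below a set negative limit, without overly bright fluorescence or cell loss, cut at about -3.5 in these data, passing the limit was not always enough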;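 also: z-score of nuclear minus cytoplasmic ring GR-EGFP intensity difference per well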
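Buffer or medium: tet-free, stripped-serum medium; reagent: dexamethasone at 1.0 µM final, 30 min; incubation: 48 h induction, 1 h compound, 30 min dex at 37 °C; measured by: formaldehyde fixation, Hoechst nuclear stain, 10x automated fluorescence imaging; read-out: nuclear-to-cytoplasmic GR-EGFP distribution per well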
ROMK mod: human ROMK K+ channel modulation, primary screen; actives 2% (n = 130,000); Tet-inducible ROMK, thallium flux fluorescence; actives lie on both sides; P48048; B-score at 10 µM;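 active = signal ratio slope over the read window, or its plate-corrected B-score, at least 3 SD from the plate mean, either direction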;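 also: B-score of the F/F0 ratio slope over 7 to 12 s after thallium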
Autophagy mod: modulators of autophagy; calls only at 10 µM (by protocol); MEF GFP-LC3 puncta imaging; test concentration mostly 10 µM; AID 463193; actives 0.98% (n = 190,000);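 active = percentage of spot-positive cells more than 3 SD above its plate mean, without a fluorescence outlier flag or 80% toxicity; inconclusive = no clear call, values can overlap the other calls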;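 also: spot-positive cell cutoff set from DMSO-treated cells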
Cl transport mod: modulators of human KCC2 chloride dependent transport. KCC2 cells, thallium flux FluoZin-2 fluorescence. actives 2.2% (n = 190,000). B-score of Tl+ flux slope (higher = more flux/activation; lower = inhibition) at 10 µM;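 active = thallium flux slope and its plate-corrected score both differing from the plate sample mean at a set confidence after two filtering rounds, in either direction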;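 also: slope of fluorescence scaled to starting intensity during 10 to 20 s after thallium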
DTT redox prof: compounds producing H2O2 with reducing agent – biochemical, NIH compound library profiling, artefact control for MLSCN library redox annotation, primary screen. DTT-dependent redox cycling H2O2, phenol red/HRP absorbance; 100% = 100 µM peroxide control, 0% = buffer. activation, % at 10 µM. actives 0.03% (n = 200,000);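 active = activation of at least 50% relative to the plate's high and low controls in the primary single-dose screen; inactive = activation below 50%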;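 also: compound incubated with DTT at 0.8 mM final as the reducing agent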
KCC2 sec1: confirmation of human KCC2 transport modulators. shares compounds with Cl transport mod. HEK293-KCC2, thallium flux, FluoZin2 fluorescence; stronger effect = higher value. normalised thallium flux (F/F0 slope) at 10 µM. actives 15% (n = 3,700). AID 1713;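 active = thallium flux slope above the same plate's solvent-only control mean plus 3 SD; inconclusive = the two replicate wells disagree; inactive = no significant difference from solvent-only control wells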
KCC2 bumet counter: bumetanide-insensitive thallium flux in KCC2 cells with ouabain, counter-screen. normalized thallium flux at 10 µM. shares compounds with Cl transport mod. HEK293-KCC2 + bumetanide/ouabain, thallium flux FluoZin2; stronger effect = higher value. actives 49% (n = 3,700);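 active = thallium entry rate above the same plate's blocked-transporter control wells by more than 3 SD; inconclusive = the two repeat wells disagree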;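 also: raw slope of fluorescence over initial fluorescence between 10 and 20 s after thallium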
KCC2 secondary2: KCC2 (human) modulation, second secondary assay | shares compounds with Cl transport mod | HEK293-KCC2, thallium flux FluoZin2 fluorescence; actives lie on both sides; F/F0 rise rate, 10–20 s post-thallium | normalized thallium flux at 10 µM | actives 23% (n = 3,700);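 active = thallium flux slope more than 3 SD above or below the plate's solvent-only control mean, mostly below; inconclusive = the two repeat wells disagreed; inactive = no significant shift from solvent-only controls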;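 also: raw slope with 0.1% DMSO as baseline and bumetanide as block control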
HEK counter1: parental HEK flux effect, counter-screen | shares compounds with Cl transport mod | HEK293 parental cells, thallium flux FluoZin2, ouabain; baseline-ratio fluorescence slope, 10–20 s after thallium | thallium flux rate (normalised fluorescence) at 10 µM | actives 46% (n = 3,700);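 active = thallium flux rate significantly above the same plate's solvent-only control wells, beyond their mean plus 3 SD; inconclusive = the two replicate wells gave conflicting results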
KCC2 ouabain: modulates human KCC2 on retest with ouabain; HEK293-KCC2, thallium flux FluoZin2 fluorescence; bidirectional: low = inhibitor, high = activator; raw Tl+ flux slope (below DMSO = inhibition, above = activation) at 10 µM; actives 48% (n = 3,700); shares compounds with Cl transport mod;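 active = thallium flux slope beyond 3 SD from same-plate DMSO control mean in most replicates, usually higher, sometimes lower; inconclusive = repeat tests gave conflicting results; inactive = no significant difference from controls in most replicates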;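 also: slope of initial-normalized fluorescence between seconds 10 and 20 after thallium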
HEK counter2: counter-screen for KCC2 modulators: effect in parental HEK293 cells; shares compounds with Cl transport mod; thallium flux FluoZin-2 fluorescence slope; thallium flux slope at 10 µM; actives 33% (n = 3,700);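 active = thallium flux slope above the same plate's solvent-control mean plus 3 SD in both duplicate wells; inconclusive = duplicate wells that disagreed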;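 also: run without ouabain in cells lacking the KCC2 cotransporter; slope of fluorescence scaled to its starting value between 10 and 20 s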
Active calls of the source: *; i = inactive; u = inconclusive; x = not tested or not shown; + = active, no number. Compounds with a hit are over-represented: about 4.1% of the library has one in this group of screens.

SMILES	Dynein cargo inh	ROMK mod	Autophagy mod	Cl transport mod	DTT redox prof	KCC2 sec1	KCC2 bumet counter	KCC2 secondary2	HEK counter1	KCC2 ouabain	HEK counter2
Cc1ccc(C)c(NC(=S)N/N=C2\CCc3ccccc32)c1	-0.431	0.0223	x	23.6*	x	0.0139*	0.0748*	0.0341	0.0711*	0.0431*	0.0176*
Cc1c(-n2c(SCC(=O)O)nnc2-c2ccccc2Cl)c(=O)n(-c2ccccc2)n1C	-0.263	x	i	0.0455	2.0	0.00911	0.00539	0.0318	0.00757	0.0202	u
CCOc1ccccc1CNCc1ccc(C(=O)O)cc1	1.38	0.187	i	1.16	-0.2	x	x	x	x	x	x
CCc1cc2cccc(C)c2nc1SCC(=O)N1CCN(C(=O)c2ccco2)CC1	0.338	x	i	-3.19*	-2.6	0.0157	0.00426	0.0211*	0.00466*	0.0126*	0.00722*
COC(=O)c1ccc(NC(=S)Nc2ccccc2)cc1	-0.574	x	i	1.25	1.8	x	x	x	x	x	x
N#Cc1nc(COc2ccccc2Cl)oc1NCc1ccc(F)cc1	-0.333	0.655	i	x	0.0	x	x	x	x	x	x
Cn1cnc2cc(OC(=O)c3ccccc3)ccc21	2.77	0.074	i	x	-0.1	0.01	0.00661	0.0281	0.00733	0.0504	u
Cn1cnnc1SCC(=O)c1ccc(O)c(O)c1	-0.914	0.752	i	0.133	-0.9	x	x	x	x	x	x
N#Cc1ccccc1NC(=O)CSc1nccn1CCc1ccccc1	-0.219	x	i	-3.95*	5.4	0.00682	0.005	0.0247*	0.00728	0.0144*	0.01
O=C(NCc1ccc(Cl)cc1)c1n[nH]c([N+](=O)[O-])c1Cl	1.16	-0.509	i	-3.79*	-1.9	0.00735	0.00566*	u	u	0.0157	0.0101
CN(C)S(=O)(=O)c1ccc(Cl)c(C(=O)Nc2nc3ccccc3[nH]2)c1	0.355	0.568	i	x	-0.9	0.00655	0.00498	0.022*	0.0077	0.0133*	0.0103
CC1Cc2ccccc2N1C(=O)c1ccc(N2CCCCC2)c([N+](=O)[O-])c1 (stereo unspecified)	-1.02	x	i	-4.73*	1.5	0.0106	u	u	0.00686	0.0135*	0.0101
COc1ccc(NC(=O)CN(C)CC(=O)Nc2ccc3c(c2)CCC3)cc1	1.5	0.0637	i	0.0186	-0.3	x	x	x	x	x	x
CN(C)CCCn1c(-c2ccccc2)nc(=S)c2c1CCCC2	1.37	x	i	0.746	-4.7	x	x	x	x	x	x
COc1ccc(CC(=O)NC(=S)NNC(=O)COc2c(C)cccc2C)cc1	0.577	0.129	i	7.27*	-0.4	0.0128*	0.0376*	0.0342	0.0149*	u	0.0122*
NC(=O)C1CCN(S(=O)(=O)Cc2ccccc2Cl)CC1	-0.855	x	i	0.527	-0.4	x	x	x	x	x	x
Cc1csc(SC(C)C(=O)NCC2CCCCC2)n1 (stereo unspecified)	-0.0134	0.327	i	-0.323	-1.3	x	x	x	x	x	x
COc1ccc(N2CCN(Cc3nc4cc(Cl)ccc4c(=O)[nH]3)CC2)cc1	0.419	-0.485	i	0.357	0.1	x	x	x	x	x	x
Cc1cc(CC(C)C)n(-c2nc3ccccc3c(=O)n2OCc2ccccc2)n1	0.8	x	i	5.14*	-3.6	0.00858	0.0232*	0.0303	0.0108*	0.0522*	0.0121*
CCCCC(=O)NNC(=S)NC(=O)c1ccc(C)cc1	1.8	1.8	i	39.2*	-1.2	0.0254*	0.0643*	0.0527*	0.0524*	0.0519*	0.0559*
O=C(NCCc1ccccc1)/C(=N\O)c1ccccc1	-0.808	0.376	i	x	-0.7	0.00604	0.00444	u	0.0072	0.0155	0.01
O=C(Cn1nnc2c(cnn2-c2ccccc2)c1=O)N1CCN(c2ccccc2F)CC1	-0.402	x	i	-5.48*	-0.6	0.00576	u	0.0205*	0.00681	0.0143*	0.00916
CCn1nc(C)c(Br)c1C(=O)Sc1ccccc1Cl	-2.39	-0.677	x	0.0864	x	x	x	x	x	x	x
Cc1cc(N2CCN(C)CC2)ccc1NC(=O)c1c2c(nc3ccccc13)CCN(Cc1ccccc1)C2	1.14	-1.08	u	-0.855	0.5	x	x	x	x	x	x
c1ccc(-c2oc3ncnc(NCCCn4ccnc4)c3c2-c2ccccc2)cc1	0.278	-2.67	i	x	-3.8	x	x	x	x	x	x
SMILES	Dynein cargo inh	ROMK mod	Autophagy mod	Cl transport mod	DTT redox prof	KCC2 sec1	KCC2 bumet counter	KCC2 secondary2	HEK counter1	KCC2 ouabain	HEK counter2
COc1ccc(S(=O)(=O)NC2CC(C)(C)NC(C)(C)C2)c(C)c1C	-0.741	-0.423	i	x	2.6	x	x	x	x	x	x
CC1Oc2ccccc2N(CC(=O)N(Cc2ccccc2)Cc2ccccn2)C1=O (stereo unspecified)	-0.392	x	i	-0.404	1.9	x	x	x	x	x	x
NC(=O)COc1ccc(-c2noc(COc3ccccc3[N+](=O)[O-])n2)cc1	0.0578	0.0648	i	0.335	0.0	x	x	x	x	x	x
COc1ccc(-c2cc(CCCC(=O)NCCc3cc(OC)ccc3OC)no2)cc1	-0.175	0.418	i	-4.68*	1.0	0.00714	0.00417	0.0314	0.00711	0.0173	0.0112
Cc1nc(NC(=S)NC(=O)c2ccccc2)sc1C(=O)N(C)C	0.0113	0.631	i	0.355	-1.5	x	x	x	x	x	x
CCc1nn(C(C)C(=O)N2CCc3ccccc3C2)c(=O)c2cc3occc3n12 (stereo unspecified)	-0.22	x	i	-5.93*	-0.4	u	0.00414	0.0222*	0.0061*	0.0122*	u
CC1=NC(C)(C)Cc2cc(C)c(C)cc21	1.47	0.0156	i	-0.0244	-0.1	x	x	x	x	x	x
COc1ccc(CCn2c(C(C)C)nc3oc4ccccc4c(=O)c3c2=O)cc1	0.78	x	x	-0.574	x	x	x	x	x	x	x
C=CCn1c(SCC(=O)c2ccc(F)cc2)nnc1-c1ccc2c(c1)OCO2	-0.747	-0.748	i	-3.72*	-0.2	0.0077	0.00482	0.0314	0.00698	0.0154*	0.0108
COc1ccc(/C=N/NC(=S)Nc2ccccc2)cc1	1.94	-0.506	i	9.05*	0.0	0.00942	0.0306*	0.0317	0.01*	u	0.00954
CCCCC(=O)Nc1nn(CCC)c2nc3ccccc3cc12	0.214	x	i	-3.83*	2.0	0.00941	0.00673	0.0288	0.0073	0.0433	0.0102
O=C(Nc1ccccc1Cl)N1CCN(c2ccc3nnc(-c4ccc(F)cc4)n3n2)CC1	0.323	x	i	-3.92*	-0.6	0.00921	0.00715	0.0301	0.00926*	0.0189	0.0103
C/C(=N\NC(=S)NCc1ccccc1)c1ccc2ccccc2c1	0.627	1.08	i	6*	0.2	0.00854	0.0192*	0.0273	0.00851*	u	0.00931
